# In ChEMBL document CHEMBL1795318, “Development of tetrahydroisoquinoline-based hydroxamic acid derivatives: potent histone deacetylase inhibitors with marked in vitro and in vivo antitumor activities” (J Med Chem, 2011):
# How the values were obtained:
# Histone deacetylase 8 = target: T1, Histone deacetylase 8 (Homo sapiens, UniProt Q9BY41); experiment: Inhibition of HDAC8 after 30 mins by fluorescence microplate reader
# T1 sequence (Q9BY41 whole entry): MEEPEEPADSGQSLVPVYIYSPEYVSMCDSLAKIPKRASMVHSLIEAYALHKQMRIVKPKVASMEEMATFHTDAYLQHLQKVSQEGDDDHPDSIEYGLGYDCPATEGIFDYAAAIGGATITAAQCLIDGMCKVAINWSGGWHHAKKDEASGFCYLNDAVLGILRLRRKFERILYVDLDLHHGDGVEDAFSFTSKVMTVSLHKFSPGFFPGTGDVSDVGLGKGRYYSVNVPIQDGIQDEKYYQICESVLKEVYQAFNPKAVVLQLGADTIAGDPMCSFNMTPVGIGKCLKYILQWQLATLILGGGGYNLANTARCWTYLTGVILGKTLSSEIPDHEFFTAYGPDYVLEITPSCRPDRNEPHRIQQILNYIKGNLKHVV
# Outline: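 HDAC8 mixed with compound at various concentrations, fluorogenic substrate added, 37 °C for 30 min; stopped with developer containing trypsin and TSA. Fluorescence read after 20 min (ex 390/em 460 nm); inhibition relative to control wells, IC50 by regression of concentration/inhibition data; mean ± SD of at least three determinations.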
# A549 = experiment: Cytotoxicity against human A549 cells after 48 hrs by MTT assay; assay type: functional, cell-based; settings: A549, 48 h
# Outline: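 Cells kept in RPMI1640 with 10% FBS, 37 °C, 5% CO₂; seeded day before dosing, grown ≥4 h, treated with a concentration series for 48 h. MTT 0.5% solution added, 4 h further; formazan dissolved in DMSO 15 min, absorbance at 570 nm. Mean of three experiments.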
# MDA-MB-231 = experiment: Cytotoxicity against human MDA-MB-231 cells after 48 hrs by MTT assay; assay type: functional, cell-based; settings: MDA-MB-231, 48 h
# NB-4 = experiment: Cytotoxicity against human NB4 cells after 48 hrs by MTT assay; assay type: functional, cell-based; settings: NB-4, 48 h
# K562 = experiment: Cytotoxicity against human K562 cells after 48 hrs by MTT assay; assay type: functional, cell-based; settings: K562, 48 h
# Histone deacetylase = experiment: Inhibition of HDAC in human HeLa cell nuclear extract after 30 mins by fluorescence microplate reader; assay type: protein assay
# HeLa = experiment: Cytotoxicity against human HeLa cells after 48 hrs by MTT assay; assay type: functional, cell-based
# [1] = target: T2, Protein deacetylase HDAC6 (Homo sapiens, UniProt Q9UBN7); experiment: Inhibition of HDAC6 in human HeLa cell nuclear extract after 30 mins by fluorescence microplate reader
# T2 sequence (Q9UBN7 whole entry): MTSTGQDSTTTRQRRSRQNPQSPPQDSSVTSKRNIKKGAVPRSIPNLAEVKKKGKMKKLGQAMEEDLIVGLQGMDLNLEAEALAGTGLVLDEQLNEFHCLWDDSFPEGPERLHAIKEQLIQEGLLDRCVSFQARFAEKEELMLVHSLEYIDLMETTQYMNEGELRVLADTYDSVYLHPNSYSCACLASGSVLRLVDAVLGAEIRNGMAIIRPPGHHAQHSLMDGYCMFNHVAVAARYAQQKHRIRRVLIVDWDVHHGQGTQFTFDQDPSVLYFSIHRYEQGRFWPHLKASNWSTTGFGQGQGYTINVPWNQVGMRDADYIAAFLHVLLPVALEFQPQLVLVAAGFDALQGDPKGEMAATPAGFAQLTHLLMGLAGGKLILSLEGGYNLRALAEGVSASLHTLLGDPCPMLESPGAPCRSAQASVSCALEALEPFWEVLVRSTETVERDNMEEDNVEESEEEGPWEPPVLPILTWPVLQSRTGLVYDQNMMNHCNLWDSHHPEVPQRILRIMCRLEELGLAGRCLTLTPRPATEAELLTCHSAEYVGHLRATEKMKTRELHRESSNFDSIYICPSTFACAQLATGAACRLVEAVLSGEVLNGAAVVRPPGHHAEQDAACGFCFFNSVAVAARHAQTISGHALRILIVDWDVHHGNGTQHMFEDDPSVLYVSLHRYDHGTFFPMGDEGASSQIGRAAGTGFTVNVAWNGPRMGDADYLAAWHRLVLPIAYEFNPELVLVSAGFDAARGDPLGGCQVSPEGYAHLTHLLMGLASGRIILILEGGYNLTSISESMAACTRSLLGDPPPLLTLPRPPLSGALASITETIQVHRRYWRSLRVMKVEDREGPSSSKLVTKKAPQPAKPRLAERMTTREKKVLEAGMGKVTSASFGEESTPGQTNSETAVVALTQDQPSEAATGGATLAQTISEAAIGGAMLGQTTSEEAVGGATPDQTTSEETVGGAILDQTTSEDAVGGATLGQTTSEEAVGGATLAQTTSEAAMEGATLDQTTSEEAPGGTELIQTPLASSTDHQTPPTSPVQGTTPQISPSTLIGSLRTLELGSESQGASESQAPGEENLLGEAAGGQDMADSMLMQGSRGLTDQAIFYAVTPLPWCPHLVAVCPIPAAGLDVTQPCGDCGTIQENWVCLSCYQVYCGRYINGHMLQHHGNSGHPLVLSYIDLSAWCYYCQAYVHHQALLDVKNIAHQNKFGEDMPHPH
# HL-60 = experiment: Cytotoxicity against human HL60 cells after 48 hrs by MTT assay; assay type: functional, cell-based; settings: HL-60, 48 h
structure (smiles),measurement,setting,value
COc1ccc(NC(=O)[C@@H]2Cc3ccc(OCC(=O)NO)cc3CN2C(=O)[C@@H]2CCCN2)cc1,IC50,Histone deacetylase 8,0.481 µM
COc1ccc(NC(=O)[C@@H]2Cc3ccc(OCC(=O)NO)cc3CN2C(=O)c2ccccc2)cc1,IC50,Histone deacetylase 8,0.164 µM
same,IC50,A549,5.95 µM
same,IC50,MDA-MB-231,3.05 µM
CC[C@H](C)[C@H](NC(=O)[C@@H]1CCCN1)C(=O)N1Cc2cc(OCC(=O)NO)ccc2C[C@H]1C(=O)Nc1ccc(OC)cc1.Cl,IC50,NB-4,9.28 µM
same,IC50,K562,6.59 µM
same,IC50,Histone deacetylase,0.108 µM
same,IC50,HeLa,> 200 µM
same,IC50,Histone deacetylase 8,0.047 µM
same,IC50,[1],0.191 µM
same,IC50,HL-60,69.8 µM
CC[C@H](C)[C@H](NC(=O)[C@@H](N)C(C)C)C(=O)N1Cc2cc(OCC(=O)NO)ccc2C[C@H]1C(=O)Nc1ccc(OC)cc1.Cl,IC50,NB-4,69.9 µM
same,IC50,K562,20.4 µM
same,IC50,Histone deacetylase,0.073 µM
same,IC50,HeLa,118 µM
same,IC50,Histone deacetylase 8,0.068 µM
same,IC50,[1],0.163 µM
COc1ccc(NC(=O)[C@@H]2Cc3ccc(OCC(=O)NO)cc3CN2C(=O)CNC(=O)OC(C)(C)C)cc1,IC50,Histone deacetylase 8,0.514 µM
COc1ccc(NC(=O)[C@@H]2Cc3ccc(OCC(=O)NO)cc3CN2C(=O)[C@@H](N)Cc2ccccc2)cc1,IC50,Histone deacetylase 8,0.368 µM
COc1ccc(NC(=O)[C@@H]2Cc3ccc(OCC(=O)NO)cc3CN2C(=O)[C@@H](N)CC(C)C)cc1,IC50,Histone deacetylase 8,0.675 µM
O=C(COc1ccc2c(c1)CN(C(=O)CCc1ccccc1)[C@H](C(=O)Nc1ccccc1)C2)NO,IC50,Histone deacetylase 8,0.759 µM
CC[C@H](C)[C@H](NC(=O)C1CCNCC1)C(=O)N1Cc2cc(OCC(=O)NO)ccc2C[C@H]1C(=O)Nc1ccc(OC)cc1.Cl,IC50,NB-4,> 200 µM
same,IC50,K562,51.7 µM
same,IC50,Histone deacetylase,0.071 µM
same,IC50,HeLa,102 µM
same,IC50,Histone deacetylase 8,1.44 µM
same,IC50,[1],0.169 µM
COc1ccc(NC(=O)[C@@H]2Cc3ccc(OCC(=O)NO)cc3CN2C(=O)[C@H](C)NC(=O)OC(C)(C)C)cc1,IC50,Histone deacetylase 8,0.182 µM
COc1ccc(NC(=O)[C@@H]2Cc3ccc(OCC(=O)NO)cc3CN2C(=O)[C@H](Cc2ccccc2)NC(=O)OC(C)(C)C)cc1,IC50,Histone deacetylase 8,0.103 µM
same,IC50,A549,12.7 µM
same,IC50,MDA-MB-231,1.29 µM
COc1ccc(NC(=O)[C@@H]2Cc3ccc(OCC(=O)NO)cc3CN2Cc2ccccc2)cc1,IC50,Histone deacetylase 8,1.92 µM
COc1ccc(NC(=O)[C@@H]2Cc3ccc(OCC(=O)NO)cc3CN2C(=O)CCc2ccccc2)cc1,IC50,Histone deacetylase 8,0.502 µM
same,IC50,A549,4.8 µM
same,IC50,MDA-MB-231,1.52 µM
COc1ccc(NC(=O)[C@@H]2Cc3ccc(OCC(=O)NO)cc3CN2CCc2ccccc2)cc1,IC50,Histone deacetylase 8,1.02 µM
CC[C@H](C)[C@H](NC(=O)[C@@H]1CCCN1C(=O)OC(C)(C)C)C(=O)N1Cc2cc(OCC(=O)NO)ccc2C[C@H]1C(=O)Nc1ccc(OC)cc1,IC50,NB-4,5.15 µM
same,IC50,K562,2.32 µM
same,IC50,Histone deacetylase,0.065 µM
same,IC50,HeLa,184 µM
same,IC50,Histone deacetylase 8,0.192 µM
same,IC50,[1],0.141 µM
same,IC50,HL-60,76.8 µM
CC[C@H](C)[C@H](N)C(=O)N1Cc2cc(OCC(=O)NO)ccc2C[C@H]1C(=O)Nc1ccc(OC)cc1,IC50,Histone deacetylase 8,1.04 µM
